# Measurements of several laboratories.
# Each line is one published result; the experiments were not run side by side.
# Target: Inhibitor of nuclear factor kappa-B kinase subunit epsilon (IKBKE, Homo sapiens, UniProt Q14164)
# Residues used in one study (Q14164 1-716): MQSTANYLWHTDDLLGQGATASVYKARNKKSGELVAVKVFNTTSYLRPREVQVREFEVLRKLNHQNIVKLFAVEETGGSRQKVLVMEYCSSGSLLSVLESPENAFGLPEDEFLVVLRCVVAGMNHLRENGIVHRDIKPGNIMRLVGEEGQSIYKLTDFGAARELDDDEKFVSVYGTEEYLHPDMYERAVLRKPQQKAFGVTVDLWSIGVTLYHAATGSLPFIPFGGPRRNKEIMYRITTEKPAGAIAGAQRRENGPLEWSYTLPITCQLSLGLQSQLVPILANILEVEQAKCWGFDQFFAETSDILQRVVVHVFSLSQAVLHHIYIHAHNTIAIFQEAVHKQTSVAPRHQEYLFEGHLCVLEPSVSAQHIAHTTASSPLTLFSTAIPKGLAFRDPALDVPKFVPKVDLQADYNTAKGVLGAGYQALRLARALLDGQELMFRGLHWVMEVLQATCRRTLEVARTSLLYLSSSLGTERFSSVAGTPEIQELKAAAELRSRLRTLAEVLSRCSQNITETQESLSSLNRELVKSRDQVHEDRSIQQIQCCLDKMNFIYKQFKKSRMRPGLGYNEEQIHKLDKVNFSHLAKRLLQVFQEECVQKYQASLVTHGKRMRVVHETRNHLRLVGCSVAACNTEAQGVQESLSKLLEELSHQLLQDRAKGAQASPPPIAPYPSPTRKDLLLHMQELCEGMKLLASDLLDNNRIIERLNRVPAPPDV
Compound,effect on,mode,technique,tested at,endpoint,value
CC(C)(C)c1cc(C=C(C#N)C#N)cc(Br)c1O,enzyme activity,inhibitor,,0.5 µM,remaining activity,86.8%
Cc1nn(C)cc1-c1nc2c(N3CCN(Cc4ccc(Cl)cc4)CC3)c(Cl)cnc2[nH]1,binding,,competition with immobilised ligand,1 µM,remaining binding,100%
Cn1cc(-c2cc(F)cc(N3CCn4c(cc5c4CCCC5)C3=O)c2CO)cc(Nc2ccc(N3CCN(C4COC4)CC3)cn2)c1=O,enzyme activity,inhibitor,,0.1 µM,inhibition,12%
COc1ncccc1-c1cnn2ccc(N3CCN(C(=O)OC(C)C)CC3)nc12,binding,,competition with immobilised ligand,1 µM,remaining binding,69%
O=c1[nH]c2ccccc2n1C1CCN(Cc2ccc(-c3[nH]c4cc5ncnc5cc4nc3-c3ccccc3)cc2)CC1,enzyme activity,,,0.5 µM,remaining activity,91.9%
Cn1cncc1[C@@](O)(COc1ccc(C#N)cc1-c1ccc(OC(F)(F)F)cc1)c1ccc(C#N)cc1,cell-free assay,,competition with immobilised ligand,1 µM,remaining binding,100%
Nc1ncc(-c2nc(N3CCOCC3)nc(N3CCOCC3)n2)c(C(F)F)n1,binding,,competition with immobilised ligand,10 µM,remaining binding,99%
N#CC1(c2ccccn2)CCN(Cc2cc(C(=O)O)c(=O)n3ccccc23)CC1,cell-free assay,,competition with immobilised ligand,1 µM,remaining binding,88%
Cn1cc(-c2cccc(N3CCc4c(sc5c4CC(C)(C)C5)C3=O)c2CO)cc(Nc2ccncn2)c1=O,enzyme activity,inhibitor,,1 µM,inhibition,9%
